Calls of active or inactive are those of the source. The rule behind the calls is not given here.
Key:
[1] = tested on: HCT-116; test: Induction of cell cycle arrest in human HCT116 cells assessed as accumulation at sub-G1 phase at 30 uM after 48 hrs by propidium iodide staining-based flow cytometric analysis in presence of RNase A (reference value: 6.5%); format: functional
[2] = tested on: HCT-116; test: Induction of apoptosis in human HCT116 cells assessed as viable cells at 15 uM after 48 hrs by annexin V-FITC/propidium iodide staining-based flow cytometric analysis (reference value: 91.2%); format: functional; settings: HCT-116, 48 h, read-out: Activity
[3] = tested on: HCT-116; test: Induction of apoptosis in human HCT116 cells assessed as early apoptotic cells at 15 uM after 48 hrs by annexin V-FITC/propidium iodide staining-based flow cytometric analysis (reference value: 1.6%); format: functional
[4] = tested on: HCT-116; test: Induction of reactive oxygen species in human HCT116 cells at 7.5 uM after 48 hrs by DCFH-DA staining-based flow cytometric analysis (reference value: 5.1%); format: functional
[5] = tested on: HCT-116; test: Induction of reactive oxygen species in human HCT116 cells at 15 uM after 48 hrs by DCFH-DA staining-based flow cytometric analysis (reference value: 5.1%); format: functional
Outline: (§1)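 HCT116 cells seeded overnight, then exposed to test compounds, alone or with NAC, for 48 h in complete medium. Loaded with 20 μM DCFH-DA for 30 min; intracellular ROS in 20 000 cells per group read by flow cytometry as histograms.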

[6] = tested on: HCT-116; test: Induction of apoptosis in human HCT116 cells assessed as cleaved caspase 8 level at 30 uM up to 24 hrs by Western blot analysis in presence of NAC; format: functional, cell-based
[7] = tested on: HCT-116; test: Induction of cell cycle arrest in human HCT116 cells assessed as accumulation at G2/M phase at 30 uM after 24 hrs by propidium iodide staining-based flow cytometric analysis in presence of RNase A (reference value: 20.6%); format: functional
[8] = Downregulation of cdc2 expression in human HCT116 cells at 7.5 to 30 uM after 24 hrs by Western blot analysis; format: functional, cell-based; settings: HCT-116
Outline: (§2)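 HCT116 cells exposed 24 h in complete medium; lysed in RIPA buffer (pH 8.0), protein by BCA, equal loads run on 8–13% SDS-PAGE, PVDF transfer, blocked in 5% BSA/TBST, primary antibodies overnight at 4 °C, HRP secondaries 2 h RT, ECL detection; β-actin as loading control.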

[9] = Antiproliferative activity against human HCT116 cells assessed as cell viability after 72 hrs by SRB assay; format: functional, cell-based; settings: HCT-116, 72 h
Outline: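 HCT116 cells in 96-well plates exposed 24, 48 or 72 h; TCA fixation, 0.4% SRB staining, dye solubilised in 10 mM Tris pH 10.0, absorbance at 515 nm; viability relative to solvent-treated control.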

[10] = Upregulation of ATM expression in human HCT116 cells at 1 hr by Western blot analysis; format: functional, cell-based; settings: HCT-116
[11] = Upregulation of ATR expression in human HCT116 cells up to 24 hrs at 1 hr by Western blot analysis; format: functional, cell-based; settings: HCT-116
[12] = Upregulation of p53 expression in human HCT116 cells at 7.5 to 30 uM after 24 hrs by Western blot analysis; format: functional, cell-based; settings: HCT-116
[13] = target: T1, Serine-protein kinase ATM/ATR (Homo sapiens) (UniProt Q13315+Q13535); test: Activation of ATM/ATR in human HCT116 cells assessed as increase in Chk1 phosphorylation at S345 at 7.5 to 30 uM after 24 hrs by Western blot analysis; format: cell-based; settings: HCT-116; outline: as §2
[14] = target: T1, Serine-protein kinase ATM/ATR (Homo sapiens); test: Activation of ATM/ATR in human HCT116 cells assessed as increase in Chk2 phosphorylation at Thr68 at 7.5 to 30 uM after 24 hrs by Western blot analysis; format: cell-based; settings: HCT-116; outline: as §2
[15] = tested on: HCT-116; test: Increase in p27 expression in human HCT116 cells after 24 hrs by western blot analysis; format: functional, cell-based; outline: as §2
[16] = Decrease in phosphorylated p27 expression at Thr187 in human HCT116 cells after 24 hrs by western blot analysis; format: functional, cell-based; settings: HCT-116; outline: as §2
[17] = tested on: HCT-116; test: Induction of cell cycle arrest in human HCT116 cells assessed as accumulation at G0/G1 phase at 7.5 uM after 48 hrs by propidium iodide staining-based flow cytometric analysis in presence of RNase A (reference value: 54.3%); format: functional
[18] = tested on: HCT-116; test: Induction of cell cycle arrest in human HCT116 cells assessed as accumulation at G2/M phase at 7.5 uM after 48 hrs by propidium iodide staining-based flow cytometric analysis in presence of RNase A (reference value: 19.7%); format: functional
[19] = tested on: A549; test: Antiproliferative activity against human A549 cells after 24 to 72 hrs by SRB assay; format: functional, cell-based
Outline: (§3)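 Cells grown in 96-well plates (RPMI 1640; MRC-5 in MEM, 10% FBS, antibiotics) with compound […]; fixed in 10% TCA 30 min at 4 °C, stained 0.4% SRB in 1% acetic acid 1 h, dye dissolved in 10 mM Tris pH 10.0, A515 read; viability as % of solvent control, IC50 by nonlinear regression; mean of three independent experiments.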

[20] = (§4) Antiproliferative activity against human HCT116 cells after 24 to 72 hrs by SRB assay; format: functional, cell-based; settings: HCT-116; outline: as §3
[21] = tested on: HCT-116; test: as §4; format: functional, cell-based; outline: as §3
[22] = tested on: Mus musculus; test: Upregulation of p27 in human HCT116 cells xenografted in nude mouse at 5 to 10 mg/kg, ip administered 3 times per week measured on day 41 by Western blot analysis; format: functional, organism-based; settings: HCT-116
Outline: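 HCT116 xenografts in nude mice dosed ip at 5 or 10 mg/kg three times weekly to day 41. Portions of the excised frozen tumors were thawed on ice, homogenized in complete lysis buffer, protein quantified by Bradford, and p21, p27 and Skp2 assessed by Western blot with β-actin as internal control.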

[23] = tested on: Mus musculus; test: Downregulation of Ki-67 in human HCT116 cells xenografted in nude mouse at 5 to 10 mg/kg, ip administered 3 times per week measured on day 41 by […]; format: functional, organism-based; settings: HCT-116
Outline: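 Formalin-fixed, paraffin-embedded xenograft sections (mice dosed ip three times weekly) probed with antibodies, detected by LSAB/HRP, counterstained with H&E, imaged by inverted phase-contrast microscopy.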

[24] = tested on: HCT-116; test: Induction of reactive oxygen species in human HCT116 cells after 48 hrs by DCFH-DA staining-based flow cytometric analysis; format: functional, cell-based; outline: as §1
[25] = tested on: HCT-116; test: Induction of morphological change in human HCT116 cells assessed as appearance of rounded cells at 30 uM after 24 to 48 hrs by phase contrast microscopic analysis; format: functional, cell-based
Outline: (§5)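 HCT116 cells incubated with compound for 24 h, then viewed and photographed under phase-contrast microscopy; also examined at 48 h.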

[26] = tested on: HCT-116; test: Induction of morphological change in human HCT116 cells assessed as loss of contact with adjacent cells at 30 uM after 24 to 48 hrs by phase contrast microscopic analysis; format: functional, cell-based; outline: as §5
[27] = tested on: HCT-116; test: Induction of cell cycle arrest in human HCT116 cells assessed as accumulation at S phase at 7.5 uM after 24 hrs by propidium iodide staining-based flow cytometric analysis in presence of RNase A (reference value: 13.4%); format: functional
[28] = tested on: HCT-116; test: Induction of apoptosis in human HCT116 cells assessed as cleaved PARP level at 30 uM up to 48 hrs by Western blot analysis in presence of NAC

O=C/C=C/c1ccc2c(c1)O[C@@H](CO)[C@H](c1ccc(O)c(O)c1)O2 [AMERICANIN A]
Activity [1]: 52%
viability at 15 µM [2]: 76.3%
Activity [3]: 12.2%
Activity [4]: 5.2%
Activity [5]: 7.9%
Activity [6]: inactive
Activity [7]: 38.9%
Activity [8]: Active
IC50 [9]: 8.7 µM
Activity [10]: Dose-dependent effect
Activity [11]: Dose-dependent effect
Activity [12]: Active
Activity [13]: Dose-dependent effect
Activity [14]: Dose-dependent effect
Activity [15]: Dose-dependent effect
Activity [16]: Active
Activity [17]: 55.2%
Activity [18]: 19%
IC50 [19]: 39.1 µM
IC50 [20]: 7.6 µM
Activity [21]: Dose-dependent effect
Activity [22]: Active
Activity [23]: Active
Activity [24]: Dose-dependent effect
Activity [25]: Active
Activity [26]: Active
Activity [27]: 15.6%
Activity [28]: inactive
